Source: PubChem (several laboratories)
Apaf-1 inh = blocks human Apaf-1 apoptosome activity | inhibition, % at 20 µM | hit rate 0.71% among 330,000 | O14727 | reconstituted apoptosome caspase-3 activity, DEVD-Rh110 fluorescence; active means inhibition of at least 40% at 20 µM;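 further: plate controls were DMSO wells for no effect and DEVD-CHO caspase inhibitor wells for full effect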
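Material: cell-free apoptosome with Apaf-1, procaspase-3 and caspase-9; Buffer or medium: Hepes pH 7.5 with detergent and BSA; Reagent: cytochrome c trigger plus (Z-DEVD)2-Rh110 caspase-3 substrate; Times: compound with Apaf-1, dATP, procaspase-3 30 min, then 50 min reaction, room temperature; Technique: Rh110 fluorescence intensity.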
PREPL inhibitor = inhibits the human prolyl oligopeptidase-like enzyme. Q4J6C6. recombinant PREPL, fluorescence polarization activity-based probe. inhibition, % at 5.96 µM. hit rate 0.68% among 320,000. AID 2751; in the data active means inhibition above about 43%;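 further: 0% = enzyme with DMSO and 100% = wells lacking enzyme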
Target sequence (Q4J6C6 whole entry, looked up): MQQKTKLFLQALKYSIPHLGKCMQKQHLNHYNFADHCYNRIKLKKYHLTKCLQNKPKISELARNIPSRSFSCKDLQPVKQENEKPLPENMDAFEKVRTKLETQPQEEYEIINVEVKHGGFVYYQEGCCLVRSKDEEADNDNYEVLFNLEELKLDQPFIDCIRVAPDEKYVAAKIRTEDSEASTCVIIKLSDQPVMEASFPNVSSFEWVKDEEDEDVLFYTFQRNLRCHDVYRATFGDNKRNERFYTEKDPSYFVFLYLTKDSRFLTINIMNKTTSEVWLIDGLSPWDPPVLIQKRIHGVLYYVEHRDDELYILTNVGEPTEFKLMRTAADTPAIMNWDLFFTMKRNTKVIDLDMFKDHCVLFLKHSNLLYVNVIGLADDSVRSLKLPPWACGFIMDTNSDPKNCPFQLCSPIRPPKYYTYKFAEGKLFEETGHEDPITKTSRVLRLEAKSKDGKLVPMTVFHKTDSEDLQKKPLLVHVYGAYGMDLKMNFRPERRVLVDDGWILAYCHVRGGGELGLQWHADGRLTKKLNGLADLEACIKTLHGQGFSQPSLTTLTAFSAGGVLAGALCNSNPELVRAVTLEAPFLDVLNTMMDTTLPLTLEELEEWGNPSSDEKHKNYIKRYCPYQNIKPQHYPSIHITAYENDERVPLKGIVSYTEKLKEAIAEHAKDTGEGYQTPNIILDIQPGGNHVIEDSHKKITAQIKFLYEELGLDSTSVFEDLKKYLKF
MEKK3 PB1 HTS = MEKK3-MEK5 PB1 interaction, increase or decrease; bead-based flow cytometry, Alexa488-MEK5 binding to MEKK3; actives lie on both sides; 0 = blocked by unlabeled MEK5, 100 = vehicle; binding response (% of control), % at 10 µM; hit rate 1.4% among 290,000; AID 1529; Q99759;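 active means binding response more than 3 SD above or below the average of its plate-row segment, actives on both sides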;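 further: Alexa488 bead fluorescence after subtracting the streptavidin-only scavenger bead signal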
MEKK2wt PB1 HTS = raises or lowers MEK5 binding to wildtype human MEKK2 PB1 domain; bead flow cytometry, Alexa488-MEK5 binding to MEKK2 WT; actives lie on both sides; Q9Y2U5; AID 1531; binding response (% of control), % at 10 µM; hit rate 1.1% among 290,000; in the data active means binding response below about 67% or above about 130%
UBC13 inh = blocks human UBC13 polyubiquitin chain formation; P61088; TR-FRET; inhibition, % at 20 µM; hit rate 0.47% among 330,000; AID 485273; in the data active means inhibition above about 45%, passing the limit was not always enough
MEKK2 mut-MEK5 = signal of MEK5 binding to mutant human MEKK2 PB1 domain | bead flow cytometry, Alexa488-MEK5 binding to MEKK2 mutant | percent response, % at 10 µM | hit rate 0.35% among 290,000; in the data active means percent response above about 24%, passing the limit was not always enough
Apaf-1 inh conf = Apaf-1 inhibition, single-dose confirmed | shares compounds with Apaf-1 inh | reconstituted apoptosome, caspase-3 DEVD-Rh110 fluorescence | inhibition, % at 20 µM | hit rate 25% among 1,800;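 active means mean inhibition of at least 40% at 20 µM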;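 further: plate controls were DMSO wells for no effect and DEVD-CHO caspase inhibitor control wells for full effect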
Rh110 interf inh = counter-screen for Apaf-1 inhibitors: fluorescence interference | shares compounds with Apaf-1 inh | Rh110 fluorescence interference, quenched caspase reaction | activation (fluorescence interference), % at 20 µM | 1,800 tested, under 10 active | AID 504615;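 active means signal rise of 40% or more at 20 µM, treated as a fluorescence artifact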
Fluor interf inh = shows fluorescence interference in the Apaf-1 inhibitor assay format; shares compounds with Apaf-1 inh; fluorescence interference counterscreen, Apaf-1 assay format; IC50, µM; 460 tested, under 10 active; AID 588538; call rule not given here
An asterisk follows results filed as active; ? = inconclusive; nt = no result given. Sampled rows, rich in hits. Any-hit rate of the full collection: about 3.1%.

SMILES	Apaf-1 inh	PREPL inhibitor	MEKK3 PB1 HTS	MEKK2wt PB1 HTS	UBC13 inh	MEKK2 mut-MEK5	Apaf-1 inh conf	Rh110 interf inh	others
COc1ccc(-c2csc3ncnc(NCCN4CCOCC4)c23)cc1	12	4	99	106	2	-4	nt	nt
C[C@H](CO)N1C[C@H](C)[C@@H](CN(C)Cc2ccc(Cl)c(Cl)c2)Oc2c(NC(=O)Cc3ccccc3)cccc2C1=O	44*	14	nt	nt	-1	nt	24	2
CC1=NN(c2ccccc2)C(=O)/C1=C/c1cccc(C)c1	96*	3	109	111	-57	15	23	-1
CC(=O)N(c1ccccc1C)C1CCCC1	-2	-6	97	97	1	-2	nt	nt
Cc1[nH][nH]c(=O)c1C(c1ccc(-c2ccc(F)cc2)o1)c1c(C)[nH][nH]c1=O	72*	3	99	91	-104	-8	32	5
COC(=O)CCC(=O)OC1(C)C(=O)C=C2C=C(C3CC3)N(CCc3ccccn3)C=C2C1=O (centres undefined)	53*	22	82	85	-85	-14	38	4
Oc1ccc(NCc2cccc(OCc3ccccc3)c2)cc1	91*	28	104	104	-21	1	29	4
C[C@H](CO)N1C[C@H](C)[C@@H](CN(C)Cc2ccc(-c3ccccc3)cc2)Oc2c(NC(=O)Cc3ccccc3)cccc2C1=O	43*	19	nt	nt	-7	nt	26	-7
CCOC(=O)c1ccc(NC(=O)CN2C(=O)CSC2=O)cc1	-6	3	100	95	10	-1	nt	nt
CCCCNc1c(-c2ccc(SC3CCCCC3)cc2)nc2cnccn12	42*	16	nt	nt	?	nt	33	26
c1ccc(C2(CN3CCNC[C@@H]3CC3CCCCC3)CC2)cc1	32	6	nt	nt	28	nt	nt	nt
COc1ccc(OCC(=O)Nc2ccc(N3CCOCC3)cc2)cc1	-20	24	98	97	8	0	nt	nt
COC(=O)c1ccc(-c2ncc(-c3cccc4ccccc34)o2)cc1	42*	0	105	98	31	1	9	7
CCc1ccccc1OC[C@@H](O)CN[C@H]1CCCc2ccccc21	46*	-48	nt	nt	37	nt	1	-3
COc1ccc(C2C(C(=O)c3ccco3)=C(O)C(=O)N2CCCn2ccnc2)c(OC)c1 (centres undefined)	57*	12	96	101	-46	4	4	-16
CC(C)=CCC/C(C)=C/CNC(=O)C[C@H]1C[C@H](C(=O)N2CCOCC2)[C@@]2(C)c3[nH]c4cc(-c5ccco5)ccc4c3CCN2C1=O	44*	nt	nt	nt	nt	nt	17	3
COc1ccc(OC)c(NC(=O)Cc2ccc(NC3=NC4CS(=O)(=O)CC4S3)cc2)c1 (centres undefined)	-8	12	96	98	11	-1	nt	nt
COc1ccc(C(=O)c2c3ccc([N+](=O)[O-])cc3[n+]([O-])n2CCCC(N)=O)cc1	-1	6	nt	nt	-28	nt	nt	nt
CCOC(=O)c1cc(C(=O)c2cccs2)n2ccc(C(C)=O)cc12	42*	18	92	82	33	-16	10	4
CCOc1nc(C)cc(C)c1S(=O)(=O)c1cccc(Cl)c1	15	11	97	99	8	-1	nt	nt
CC(C)CC1NC(=O)N(CC(=O)Nc2ccc3c(c2)OCCO3)C1=O (centres undefined)	2	3	nt	nt	3	nt	nt	nt
Cc1cc(=O)[nH]c2nnc(-c3ccc(Cl)cc3)n12	-2	-1	102	104	2	1	nt	nt
O=C(Cc1ccccc1Cl)NC1(O)C(=O)c2ccccc2C1=O	89*	20	98	99	-24	1	65*	1	Fluor interf inh=>100
COc1ccc(CNC(=O)CN(C)S(=O)(=O)c2ccc3c(c2)OCCO3)cc1OC	-1	0	nt	nt	12	nt	nt	nt
CC(Sc1nnc(COc2ccc3ccccc3c2)n1C)C(=O)O (centres undefined)	16	7	102	97	2	1	nt	nt
SMILES	Apaf-1 inh	PREPL inhibitor	MEKK3 PB1 HTS	MEKK2wt PB1 HTS	UBC13 inh	MEKK2 mut-MEK5	Apaf-1 inh conf	Rh110 interf inh	others
CCOC(=O)c1c(NC(=O)COc2cccc3c2CCN(CC)C3=O)sc2c1CCC2	18	7	101	97	0	-2	nt	nt
CC12CCC(=O)N1C(C(=O)Nc1ccccc1N1CCCCC1)CS2 (centres undefined)	48*	19	nt	nt	12	nt	29	-1
C=CC(C)(O)CCC=C(C)C (centres undefined)	-13	7	nt	nt	6	nt	nt	nt
CC(C)C(CCNC1CCN(C)CC1)c1ccc(Cl)cc1 (centres undefined)	0	-12	93	108	12	5	nt	nt
Cc1cc(C)nc(-n2nc(C)cc2NC(=O)CN2CCc3ccccc3C2)n1	54*	8	97	96	-8	-3	15	-2
CCCOc1cccc(C(=O)NC(=S)Nc2cccc(NC(=O)c3ccccc3Cl)c2)c1	7	-19	113	99	-3	-1	nt	nt
O=C1CCN(Cc2ccccc2)C=C1c1ccc(Cl)cc1	47*	7	nt	nt	13	nt	5	4
CC(=O)c1ccc(N2CCN(S(=O)(=O)c3ccc4c5c3CC(=O)N5CC(C)S4)CC2)cc1 (centres undefined)	56*	15	101	97	-15	4	42*	6	Fluor interf inh=>100
COc1ccc(-c2oc3ncnc(NCCN4CCOCC4)c3c2-c2ccc(OC)cc2)cc1	42*	21	99	108	35	0	25	15
O=C(N/N=C/c1ccncc1)c1cnccn1	-19	2	105	108	-1	6	nt	nt
c1ccc(-c2sc3ccccc3c2-c2ccc(OCCN3CCCCC3)cc2)cc1	52*	6	nt	nt	43	nt	6	9
CCCC[n+]1ccn(C2=C([O-])c3ccccc3C(=O)/C2=N\S(=O)(=O)c2ccc(Br)cc2)c1	59*	29	85	88	-59	-3	68*	0	Fluor interf inh=>100
Cc1cccnc1NC(=O)c1cccc(S(=O)(=O)NCc2ccccc2)c1	4	-7	nt	nt	5	nt	nt	nt
CN(CC(=O)Nc1ccc(Cl)c(S(=O)(=O)N2CCOCC2)c1)C(=O)c1ccc(C#N)cc1	-3	13	nt	nt	5	nt	nt	nt
CC(=O)c1c(OC(=O)c2ccc(C)cc2)c2ccccc2n1C	2	8	108	109	-3	8	nt	nt
CC(=O)N(C1=C(Cl)C(=O)c2ccccc2C1=O)C1CCCCC1	85*	8	102	94	-58	-4	90*	5	Fluor interf inh=>100
CC(C)=C(NC(=O)c1ccccc1)C(=O)NCCc1nc2ccccc2[nH]1	-7	1	97	98	6	0	nt	nt
CC(C)(C)c1ccc(C(=O)N/C(=C\c2ccco2)C(=O)O)cc1	2	5	102	99	0	0	nt	nt
